# Compound activity deposited in PubChem by Johns Hopkins Ion Channel Center.
# TRPC4 inh: inhibitors of mouse TRPC4 channel, primary screen, Fluo4 calcium, HEK293 TRPC4beta/mu-opioid cells; DAMGO-evoked Fluo4 calcium flux; stronger effect = lower value; 300,000 tested, 0.39% active; Short transient receptor potential channel 4 (Mus musculus), Q9QUQ5; AID 2247, 2010; B-score at 10 µM;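 active = B-score over 3 SD under the library average, no early fluorescence shift, positive overall ratio signal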
#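 Assay system: HEK293 cells with stable TRPC4beta plus mu-opioid receptor expression. Dosing: single dose. Measured by: Fluo4 Ca2+ flux fluorescence. Also added: DAMGO in two steps, submaximal then maximal. Read-out: B score from integrated Fluo4 fluorescence ratio.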
# TRPC6 act: mouse TRPC6 channel activators, primary screen, cell-based, HEK293, membrane potential dye; B-score at 10 µM; Short transient receptor potential channel 6 (Mus musculus), Q61143; HEK293-TRPC6 membrane potential dye fluorescence; stronger effect = higher value; 310,000 tested, 0.13% active; AID 2550, 2010;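 active = B-score of the integrated fluorescence ratio above library mean plus 3 SD, and starting fluorescence ratio within library mean plus 5 SD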;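 also: higher score means more depolarization so channel activation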
# TRPC4 potent: positive allosteric modulators of TRPC4, primary screen, cell-based, mouse TRPC4beta, HEK293 mu-opioid, Fluo-4 calcium; AID 2227, 2009; 310,000 tested, 0.42% active; DAMGO EC20, Fluo-4 Ca2+ flux; stronger effect = higher value; B-score at 10 µM;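 active = B-score of calcium response area above 5 SD of library B-scores, with initial fluorescence ratio within 5 SD of library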;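 also: B-score of integrated fluorescence ratio over time as area under calcium response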
# TRPC4 agonist: activators of mouse TRPC4 channel, primary screen, Fluo4 calcium, HEK293 TRPC4beta/mu-opioid cells | B-score at 10 µM | Fluo4 calcium fluorescence; stronger effect = higher value | AID 2237, 2010 | 310,000 tested, 0.49% active | Short transient receptor potential channel 4 (Mus musculus), Q9QUQ5;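 active = B-score above 5 SD of library B-scores, and initial fluorescence ratio not above library mean plus 5 SD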;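 also: positive B-score marks a calcium rise read as TRPC4 activation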
#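 Assay system – TRPC4beta and mu-opioid receptor HEK293 stable cells · Measured by – Fluo4 fluorescence, kinetic · Schedule – dye loading 45 min room temperature, 110 s kinetic read · Read-out – B-scored integrated calcium fluorescence ratio · Controls – buffer and maximal DAMGO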
# TRPC6 inhibitor: mouse TRPC6 channel inhibitors, primary screen, cell-based, HEK293, membrane potential dye | Short transient receptor potential channel 6 (Mus musculus), Q61143 | ACh-evoked depolarization; stronger effect = lower value | B-score at 10 µM | 310,000 tested, 1.1% active;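 active = B-score under library mean minus 3 SD, initial fluorescence not abnormally high, positive integrated signal ratio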;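 also: B-score derived from integrated fluorescence ratio over the kinetic read; more negative B-score means stronger inhibition of depolarization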
# * = called active by the depositor; i = inactive; . = no result given. A selection: hits, their analogues and other compounds. The true share with any hit is near 2.3%.
SMILES,TRPC4 inh,TRPC6 act,TRPC4 potent,TRPC4 agonist,TRPC6 inhibitor
COc1ccc(-c2cn(CCC(=O)NCc3ccc(C)cc3)c(CCN)n2)cc1,i,i,i,i,i
Cc1ccc(-n2c(SCC(=O)NCc3ccco3)nc3c(sc4ccccc43)c2=O)cc1,i,i,i,i,i
Cc1onc(-c2c(Cl)cccc2Cl)c1NC(=O)NN(C)C,i,i,i,i,i
CCCn1c(N2CCN(S(=O)(=O)Cc3ccccc3)CC2)nc2ccccc21,i,i,22*,i,i
O=C(c1cccc(C(=O)N2CCN(c3ccccc3)CC2)c1)N1CCN(c2ccccc2)CC1,-7*,i,i,i,i
COCCCN(Cc1ccco1)C(=O)Cn1ncc2c([nH]c3ccccc32)c1=O,i,i,i,i,i
Cc1ccc(O)c(NC(=S)NC(=O)Cc2ccc(Cl)cc2)c1,i,i,12*,i,i
Cc1nnc(NC(=O)c2c(-c3ccccc3Cl)noc2C)s1,i,i,i,i,i
Cc1nn(-c2ccccc2)c(Cl)c1CN(C(=O)CCl)c1ccc(Cl)cc1,-7*,i,i,i,i
O=C(CCc1ccc(F)c(F)c1)NC1CCCN(Cc2ccc(Cl)cc2)C1 (stereo not given),i,i,i,53*,i
CCC(C)(C)NC(=O)C(c1ccccc1F)N(Cc1ccco1)C(=O)Cn1nnc2ccccc21 (stereo not given),i,44*,i,i,i
CC(C)C1CC(CCNCc2ccc(N(C)C)cc2)(c2ccccc2)CCO1 (stereo not given),i,i,i,100*,i
Cc1ccccc1NC(=S)NCCc1ccccn1,i,i,i,88*,i
Cc1cccc(N2CCN(C(=O)CN3CCOc4ccccc43)CC2C)c1 (stereo not given),i,i,i,i,i
O=C(CCCCn1c(=O)[nH]c2ccccc2c1=O)NC1CCN(Cc2ccccc2)CC1,i,i,i,86*,i
O=c1c2ccccc2ncn1-c1ccc([N+](=O)[O-])cc1[N+](=O)[O-],i,i,i,i,i
CCCNc1c(NC(=O)c2cccs2)c(=O)oc2ccccc12,i,i,i,i,i
Cc1ccn2c(CNCCn3cccn3)c(C(=O)N3CCCCCC3)nc2c1,i,i,i,i,i
CCCCNC(=O)CCC(=O)Nc1ccc2nc(N3CCOCC3)cc(C)c2c1,i,i,i,i,i
Cn1nnc(NC(=S)NC(=O)c2cccc3c(Cl)cccc23)n1,i,i,i,i,i
CCOC(=O)C1(Cc2cccc(F)c2)CCN(Cc2cnn(CC)c2)CC1,i,i,i,125*,i
CCOC(=O)C1(CCOc2ccccc2)CCN(Cc2ccc(NC(C)=O)cc2)CC1,i,i,i,83*,i
Cc1cc(=O)oc2cc(NC(=O)c3ccccc3Cl)ccc12,i,i,i,i,i
COc1cccc2c(Cl)c(CC=C(Cl)Cl)c(C)nc12,i,i,i,i,i
C=CCOc1cccc(C(=O)/C=C2/C(=O)Nc3ccccc32)c1,i,i,i,i,i
SMILES,TRPC4 inh,TRPC6 act,TRPC4 potent,TRPC4 agonist,TRPC6 inhibitor
CCN1CCN(c2ccc(S(=O)(=O)N3CCOCC3)cc2NC(=O)c2ccc(Cl)s2)CC1,i,i,i,i,i
O=C(Nc1nc(-c2ccccn2)cs1)c1cccc(-n2cnnn2)c1,i,i,13*,i,i
O=C(NNC(=S)NC(=O)c1ccccc1[N+](=O)[O-])c1ccccc1Cl,i,i,i,i,i
O=C(CSc1nc(=O)n(CCN2CCOCC2)c2c1CCC2)Nc1ccc(OC(F)(F)F)cc1,-6*,i,i,i,i
Cc1cc2ccccn2c1C(=O)c1cc([N+](=O)[O-])cc([N+](=O)[O-])c1,i,i,12*,i,i
COc1ccc(/C=C2\SC(=S)N(N3C(=O)CCC3=O)C2=O)cc1O,i,i,144*,i,i
CCCCn1c2ccc(F)cc2c2nnc(SCCN3CCOCC3)nc21,i,i,i,i,i
Cc1cc(Cl)c(Cl)cc1S(=O)(=O)NCCCn1ccnc1,i,i,11*,i,i
Cc1cccc(OCCn2ccnc2)c1,i,i,i,i,i
Cc1ccc(N(Cc2ccccc2)C(=O)c2cc(S(=O)(=O)N3CCOCC3)ccc2Cl)cc1,i,i,10*,i,i
C[n+]1cn(Cc2ccc(C#N)cc2)c2ccccc21,i,i,i,i,i
O=C(COC(=O)c1nc(Cl)ccc1Cl)c1ccccc1Cl,i,i,137*,i,i
Cc1cccc(-n2cc(-c3ccccc3)c3c(NN4CCOCC4)ncnc32)c1,i,i,14*,i,i
COc1ccc2c(c1)C=C([C@@H]1C[C@H]3CN(c4ccccc4)C(=O)[C@]34CCCN14)CO2,i,i,i,i,i
COc1ccc(Cn2c(=O)c3c(nc(NCCO)n3C)n(C)c2=O)cc1,i,i,12*,i,i
CSCCNC(=O)c1ccc(OC2CCN(CCc3ccccc3)CC2)cc1,-6*,i,i,i,i
O=C(Nc1cccc(Cl)c1)c1cnn2cccnc12,.,i,34*,i,i
Cc1cc(C)n(C(=O)/C(C#N)=C/N(C)C)n1,i,i,i,i,i
Cc1cc(=O)oc2c3c4c(cc12)OCCN4CCC3,i,i,i,i,i
COC(=O)c1sc(NC(=O)c2cc(-c3ccccc3)nc3ccccc23)c(C#N)c1C,i,i,13*,i,i
CCN(CC)CCCNCC(=O)Nc1ccc2c(c1)CCC2,i,i,i,i,i
C/C(=N\N(c1ccccc1)c1ccccc1)c1ccc(N)cc1,i,i,24*,i,i
